Converted amounts (≈) assume the structure as drawn. “And” between values parts separate entries of the source, which are not always exact repeats. Equal entries are not always repeated. Where only a bound is given, the exact number is not on record here.

The subject of one experiment is Acinetobacter baumannii. Put plainly: Minimum inhibitory concentration (MIC) was measured against Acinetobacter baumanni ATCC 19606. Type of experiment: functional. Put shortly:
(§1)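 Strains from ATCC; compounds tested as sulfate salts (stable ≥24 h in water at pH 7.0). MIC taken as highest dilution with no visible bacterial growth, expressed in mg/L of free base.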

A further experiment concerns Citrobacter freundii. Put plainly: Minimum inhibitory concentration (MIC) was measured against Citrobacter freundii. It counts as functional. Put shortly: (§2)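 Strains were clinical isolates from the microbiology laboratories of Cliniques Universitaires St-Luc and Hôpital Brugmann, Brussels, and were characterized there. Compounds were tested as sulfate salts, which were stable in distilled water at pH 7.0 for at least 24 h. MIC was the highest dilution giving no visible growth, expressed in mg/L of free base.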

In experiment [1] the test system is Escherichia coli. Put plainly: Minimum inhibitory concentration (MIC) was measured against Escherichia coli. It counts as functional. Summed up: as §2
For experiment [2], the system named is Escherichia coli. Put plainly: Minimum inhibitory concentration (MIC) was measured against Escherichia coli ATCC 25922. It counts as functional.
Experiment [3] has as its system Escherichia coli. Put plainly: Minimum inhibitory concentration (MIC) was measured against Escherichia coli ATCC 35218. Type of experiment: functional. Summed up: as §1
The next experiment deals with Enterococcus faecalis. Put plainly: Minimum inhibitory concentration (MIC) was measured against Enterococcus faecalis ATCC 29212. It counts as functional.
For experiment [4], the system named is Pseudomonas aeruginosa. Put plainly: Minimum inhibitory concentration (MIC) was measured against Pseudomonas aeruginosa ATCC 27853. Type of experiment: functional.
The test system of experiment [5] is Pseudomonas aeruginosa. Put plainly: Minimum inhibitory concentration (MIC) was measured against Pseudomonas aeruginosa. Type of experiment: functional. Put shortly:
as §2

Experiment [6] has as its system Staphylococcus aureus. Put plainly: Minimum inhibitory concentration (MIC) was measured against Staphylococcus aureus. It counts as functional. Put shortly: as §2
The test system of the next experiment is Acinetobacter lwoffii. Put plainly: microbe, parasite or virus in culture. As to conditions: ATCC 17986.
For experiment [7], the system named is Staphylococcus aureus. Put plainly: microbe, parasite or virus in culture. The settings on record: ATCC 25923.
The next experiment relates to Enterobacter cloacae. Put plainly: Minimum inhibitory concentration (MIC) was measured against Enterobacter cloacae. Type of experiment: functional. Summed up:
as §2

The next experiment deals with Serratia marcescens. Put plainly: Minimum inhibitory concentration measured against Serratia marcescens. It counts as functional. Summed up: as §2
Experiment [8] concerns the target T1, Phospholipase A1 member A (Rattus norvegicus, UniProt P97535).
T1 sequence (P97535 whole entry): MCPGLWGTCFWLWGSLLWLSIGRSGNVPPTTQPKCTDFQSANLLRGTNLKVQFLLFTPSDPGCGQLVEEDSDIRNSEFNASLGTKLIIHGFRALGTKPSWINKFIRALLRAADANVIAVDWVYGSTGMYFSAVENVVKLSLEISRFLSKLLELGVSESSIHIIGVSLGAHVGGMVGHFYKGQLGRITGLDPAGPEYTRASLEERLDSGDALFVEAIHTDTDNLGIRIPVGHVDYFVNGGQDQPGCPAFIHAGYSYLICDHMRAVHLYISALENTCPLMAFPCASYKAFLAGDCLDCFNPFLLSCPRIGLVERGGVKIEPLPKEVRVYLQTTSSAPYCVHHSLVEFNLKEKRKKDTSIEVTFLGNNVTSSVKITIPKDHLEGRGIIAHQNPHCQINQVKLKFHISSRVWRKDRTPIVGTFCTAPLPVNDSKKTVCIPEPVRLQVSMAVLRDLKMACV
Put plainly: IC50 was measured as concentration causing 50% inhibition of lysosomal phospholipase A1 activity.

Setting [9] is: Pseudomonas aeruginosa, read-out: MIC.
Setting [10] is: Enterobacter cloacae, read-out: MIC.
[11] abbreviates: Serratia marcescens, read-out: MIC.

As for `NCC[C@H](O)C(=O)N[C@@H]1C[C@H](N)[C@@H](O[C@H]2O[C@H](CN)[C@@H](O)[C@H](O)[C@H]2O)[C@H](O)[C@H]1O[C@H]1O[C@H](CO)[C@@H](O)[C@H](N)[C@H]1O` [AMIKACIN], the MIC in the experiment with Acinetobacter baumannii is 16 µg/mL (≈ 27.3 µM); against Citrobacter freundii, 4 µg/mL (≈ 6.83 µM); in the experiment with Escherichia coli [1], 128 µg/mL (≈ 219 µM); with Escherichia coli [2], 8 µg/mL (≈ 13.7 µM); in the experiment with Escherichia coli [3] it was 2 µg/mL (≈ 3.42 µM); against Enterococcus faecalis it was 64 µg/mL (≈ 109 µM). The MIC in the experiment on Pseudomonas aeruginosa [4] came out at 32 µg/mL (≈ 54.6 µM); against Pseudomonas aeruginosa [5], 64 µg/mL (≈ 109 µM); with Pseudomonas aeruginosa [5] (setting [9]) it was 64 µg/mL (≈ 109 µM); in the experiment on Staphylococcus aureus [6], 32 µg/mL (≈ 54.6 µM); with Acinetobacter lwoffii it was 32 µg/mL (≈ 54.6 µM); with Staphylococcus aureus [7], 4 µg/mL (≈ 6.83 µM).
In the case of `NC[C@H]1O[C@H](O[C@H]2[C@H](O)[C@@H](O[C@H]3O[C@H](CO)[C@@H](O)[C@H](N)[C@H]3O)[C@H](N)C[C@@H]2N)[C@H](O)[C@@H](O)[C@@H]1O` [KANAMYCIN], the MIC was 4 µg/mL (≈ 8.26 µM) against Acinetobacter baumannii; 4 µg/mL (≈ 8.26 µM) against Citrobacter freundii; over 128 µg/mL against Escherichia coli [1]; 8 µg/mL (≈ 16.5 µM) in the experiment on Escherichia coli [2]; 2 µg/mL (≈ 4.13 µM) in the experiment with Escherichia coli [3]; 32 µg/mL (≈ 66 µM) against Enterococcus faecalis. The MIC against Pseudomonas aeruginosa [4] is over 128 µg/mL; in the experiment with Pseudomonas aeruginosa [5] (setting [9]), over 128 µg/mL; against Staphylococcus aureus [6], over 128 µg/mL; with Acinetobacter lwoffii, 16 µg/mL (≈ 33 µM); against Staphylococcus aureus [7] it was 1 µg/mL (≈ 2.06 µM).
Take `CCNC1CC(N)C(OC2OC(CNC(=O)C(C)N)=CCC2N)C(O)C1OC1OCC(C)(O)C(NC)C1O` (stereo not given): the MIC was over 128 µg/mL in the experiment with Acinetobacter baumannii; 32 µg/mL (≈ 58.5 µM) in the experiment on Citrobacter freundii; over 128 µg/mL in the experiment on Enterobacter cloacae (setting [10]); over 128 µg/mL in the experiment with Escherichia coli [1]; 128 µg/mL (≈ 234 µM) against Escherichia coli [2]; 32 µg/mL (≈ 58.5 µM) in the experiment on Escherichia coli [3]. In addition, the MIC against Enterococcus faecalis is 128 µg/mL (≈ 234 µM); in the experiment on Pseudomonas aeruginosa [4], over 128 µg/mL; in the experiment with Pseudomonas aeruginosa [5] (setting [9]), over 128 µg/mL; in the experiment with Serratia marcescens it was over 128 mg/L; in the experiment on Serratia marcescens (setting [11]), 128 mg/L (≈ 234 µM); against Staphylococcus aureus [6], over 128 µg/mL. For the same molecule, the MIC is 128 µg/mL (≈ 234 µM) against Acinetobacter lwoffii and 32 µg/mL (≈ 58.5 µM) against Staphylococcus aureus [7].
In the case of `CCN[C@@H]1C[C@H](N)[C@@H](O[C@H]2OC(CN)=CC[C@H]2N)[C@H](O)[C@H]1O[C@H]1OC[C@](C)(O)[C@H](NC)[C@H]1O` [NETILMICIN], the MIC against Acinetobacter baumannii was 32 µg/mL (≈ 67.3 µM); against Citrobacter freundii it was 0.25 µg/mL (≈ 0.526 µM); against Escherichia coli [1], over 128 µg/mL; in the experiment with Escherichia coli [2], 1 µg/mL (≈ 2.1 µM); against Escherichia coli [3] it was 0.5 µg/mL (≈ 1.05 µM); against Enterococcus faecalis it was 4 µg/mL (≈ 8.41 µM). For the same molecule, the MIC is 8 µg/mL (≈ 16.8 µM) in the experiment with Pseudomonas aeruginosa [4]; over 128 µg/mL in the experiment on Pseudomonas aeruginosa [5]; 64 µg/mL (≈ 135 µM) in the experiment on Pseudomonas aeruginosa [5] (setting [9]); 8 µg/mL (≈ 16.8 µM) against Staphylococcus aureus [6]; 32 µg/mL (≈ 67.3 µM) in the experiment with Acinetobacter lwoffii; 0.25 µg/mL (≈ 0.526 µM) with Staphylococcus aureus [7].
GENTAMICIN [listing 1 of 2 here]: the MIC is 32 µg/mL with Acinetobacter baumannii; 1 µg/mL against Citrobacter freundii; 32 µg/mL against Enterobacter cloacae; 16 µg/mL in the experiment on Escherichia coli [1]; 4 µg/mL with Escherichia coli [2]; 1 µg/mL in the experiment on Escherichia coli [3]. Also, the MIC in the experiment on Enterococcus faecalis was 16 µg/mL; in the experiment with Pseudomonas aeruginosa [4], 8 µg/mL; in the experiment on Pseudomonas aeruginosa [5] it was 64 µg/mL and > 128 µg/mL; against Serratia marcescens it was 4 µg/mL (2×) and 8 µg/mL (2×); with Staphylococcus aureus [6], over 128 µg/mL.
Usually IC50 stands for the concentration that gives 50% inhibition. GENTAMICIN [listing 2 of 2 here]: in [8], the IC50 was 45 µg/mL.
On to `CC(N)C(=O)NC1CC(N)C(OC2OC(CN)C(O)C(O)C2O)C(O)C1OC1OC(CO)C(O)C(N)C1O` (stereo not given), for which the MIC with Acinetobacter baumannii is 128 µg/mL (≈ 230 µM); with Citrobacter freundii it was 64 µg/mL (≈ 115 µM); in the experiment with Enterobacter cloacae, over 128 µg/mL; in the experiment on Enterobacter cloacae (setting [10]), 64 µg/mL (≈ 115 µM); against Escherichia coli [1] it was over 128 µg/mL; with Escherichia coli [2], 128 µg/mL (≈ 230 µM). Besides, the MIC with Escherichia coli [3] is 64 µg/mL (≈ 115 µM); against Enterococcus faecalis, over 128 µg/mL; against Pseudomonas aeruginosa [4], over 128 µg/mL; in the experiment with Pseudomonas aeruginosa [5] (setting [9]), over 128 µg/mL; with Serratia marcescens, over 128 mg/L; in the experiment on Serratia marcescens (setting [11]) it was 128 mg/L (≈ 230 µM). The values for the MIC in the experiment with Staphylococcus aureus [6], against Acinetobacter lwoffii and in the experiment with Staphylococcus aureus [7] were over 128 µg/mL, over 128 µg/mL and 16 µg/mL (≈ 28.8 µM), respectively.
Turning to `CN[C@@H]1[C@@H](O)[C@@H](O[C@@H]2[C@@H](O)[C@H](O[C@H]3O[C@H](CN)[C@@H](O)[C@H](O)[C@H]3O)[C@@H](N)C[C@H]2NC(=O)[C@@H](O)CN)OC[C@]1(C)O` [ISEPAMICIN], the MIC with Acinetobacter baumannii worked out at 32 µg/mL (≈ 56.2 µM); in the experiment with Citrobacter freundii, 4 µg/mL (≈ 7.02 µM); against Enterobacter cloacae, 8 µg/mL (≈ 14 µM); with Enterobacter cloacae (setting [10]), 4 µg/mL (≈ 7.02 µM); with Escherichia coli [1], 32 µg/mL (≈ 56.2 µM); with Escherichia coli [2], 8 µg/mL (≈ 14 µM). For the same molecule, the MIC is 2 µg/mL (≈ 3.51 µM) against Escherichia coli [3]; 64 µg/mL (≈ 112 µM) with Enterococcus faecalis; 16 µg/mL (≈ 28.1 µM) in the experiment with Pseudomonas aeruginosa [4]; 64 µg/mL (≈ 112 µM) in the experiment on Pseudomonas aeruginosa [5]; 64 µg/mL (≈ 112 µM) in the experiment with Pseudomonas aeruginosa [5] (setting [9]); 2 µg/mL (≈ 3.51 µM) in the experiment on Staphylococcus aureus [6]. Moreover, the MIC in the experiment on Acinetobacter lwoffii was determined as 16 µg/mL (≈ 28.1 µM); against Staphylococcus aureus [7] it was 4 µg/mL (≈ 7.02 µM).

The values above are taken from ChEMBL document CHEMBL1128666, “Synthesis and antimicrobial and toxicological studies of amino acid and peptide derivatives of kanamycin A and netilmicin” (J Med Chem, 1995).
